Screening results from PubChem.
Shown are actives, neighbours in structure and some others; about 4.8% of the full set was active somewhere.
SKKanGAS inh = blocks kanamycin growth of S. pyogenes SKKanGAS strain. BacTiter-Glo, 6 h. inhibition, % at 7.5 µM. 1.3% of 300,000 active. AID 1662;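 active = mean replicate score, as percent of positive control median, at least 50; inconclusive = mean below 50 but one replicate at or above 50; inactive = mean and every replicate below 50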;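 also: strain carries kanamycin resistance gene driven by streptokinase promoter and grows in 40 µg/ml kanamycin; loss of luminescence reflects streptokinase promoter inhibition or plain growth inhibition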
Beta cell apopt = beta cell apoptosis inhibition; 0.8% of 300,000 active; INS-1E cytokine-induced death, ATP luminescence, 48 h; percent of positive-control rescue, neutral wells zero; protection from apoptosis, % (concentration not given with the values);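 active = Every replicate reaches about 75%, or at least half do and their mean reaches it too, limit read from the data; inconclusive = At least half of replicates reach the limit but their mean does not; inactive = Under half of replicates reach the limit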;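 also: higher means more ATP so stronger rescue from cytokine killing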
CHOP UPR activ = activators of apoptotic arm of unfolded protein response (CHOP); CHO-CHOP luciferase reporter, UPR activation, luminescence; percent of tunicamycin response over DMSO baseline; activation, % at 10 µM; 0.34% of 330,000 active;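 active = at 10 µM dose, activation of 40% or more, normalized to positive control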
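measured by = luciferase luminescence | assay system = CHO-CHOP cells, stable luciferase reporter of PERK-eIF2a-CHOP signalling | amount = 500 reporter cells seeded per well | timing = 6 h compound exposure at 37 °C after overnight seeding | controls = positive tunicamycin 10 µg/mL, negative DMSO alone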
XBP1 UPR activ = adaptive UPR (XBP1) activation | CHO-XBP1 luciferase reporter, IRE1-XBP1 UPR activation, luminescence; percent of tunicamycin response, DMSO as zero | activation, % at 20 µM | AID 463104 | 0.33% of 330,000 active;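 active = versus positive control, 20 µM dose yields 30% or more activation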
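Material: IRE1-XBP1 luciferase reporter CHO line / Quantity: one thousand reporter cells per well / Buffer or medium: F12 with 10% serum / Compound: 20 µM single concentration, DMSO 1% / Times: 6 h treatment, 37 °C / Detection: Steady-Glo luciferase glow luminescence, 10 min after reagent addition / Benchmarks: tunicamycin high, DMSO low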
CSC inhib = cancer stem cell inhibition; AID 2717; cancer stem cell-like cells viability, luminescence; inhibition, % at 7.5 µM; 1.1% of 300,000 active; in the data active = inhibition above about 75%; inconclusive = no clear call, values can overlap the other calls; tested in HMLE shEcad cells
Mdm2 MdmX PPI = disrupts the human Mdm2-MdmX interaction; 3% of 330,000 active; AID 485346; SaOS-2 split-luciferase Mdm2/MdmX complementation, luminescence; O15151+Q00987; inhibition, % at 8 µM;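 active = inhibition of at least 50% at 8 µM in the primary screen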
Of the large screens only hits and unclear results are named; the others gave an inactive call.

CCn1cc(C(=O)O)c(=O)c2cc(F)c(N3CCN(C(=S)Nc4ccc(OC)cc4)CC3)cc21	SKKanGAS inh 68 (no result: CSC inhib)
CCCCCCCN1CCN=C1Nc1ccccc1	none (no result: SKKanGAS inh)
CNc1oc(-c2ccc(Cl)cc2)nc1P(=O)(c1ccccc1)c1ccccc1	CSC inhib 120
Cc1ccc(S(=O)(=O)Nc2nc(-c3ccccc3)cs2)cc1	none
COc1cc([N+](=O)[O-])cc(/C=N/NC(=O)C(O)(c2ccccc2)c2ccccc2)c1O	SKKanGAS inh 98.5 (no result: Beta cell apopt)
Cc1ccc(C(=O)NC(=S)NNC(=O)c2ccccc2)cc1	SKKanGAS inh 76.6
COCCCNC(=O)C1=CCN(S(=O)(=O)c2ccc(OC)cc2)CC1	none
Cc1ccnc(NC(=O)c2ccc([N+](=O)[O-])s2)c1	Beta cell apopt 82
Nc1nonc1-c1nc2ccccc2n1CC(=O)N/N=C\c1ccc(-c2ccc(Cl)cc2)o1	SKKanGAS inh 99
CCCc1nnc(NC(=O)CCC(=O)NC2CCCC2)s1	none
COc1cc(C2c3c(oc4ccccc4c3=O)C(=O)N2c2nccs2)ccc1O (stereo not given)	none
Cc1cccc(N2CCN(C(=O)c3ccc4nc(N5CCCCC5)sc4c3)CC2)c1C	SKKanGAS inh 51, CSC inhib 84
Cc1cc(C)c(S(=O)(=O)N2CCN(C(=O)C3COc4ccccc4O3)CC2)c(C)c1 (stereo not given)	none (no result: SKKanGAS inh, CSC inhib)
Cc1csc2c(N3CCN(C(=O)Nc4ccc(Cl)c(Cl)c4)CC3)ncnc12	SKKanGAS inh 62
CC(=O)C1C(=O)C=C(c2cccs2)CC1c1ccccc1 (stereo not given)	none
C[C@@H](NC(=O)c1nc[nH]c1C(=O)N[C@@H](Cc1ccccc1)C(=O)OC(C)(C)C)c1ccccc1	SKKanGAS inh 84.1
O=C(Nc1nc2ccccc2[nH]1)c1ccc(F)cc1	none (no result: CSC inhib)
Brc1ccc(/C=N/Nc2ccccc2)cc1	CSC inhib 79
COc1ccccc1C1C2=C(N=c3s/c(=C/c4cccc(OCC(=O)O)c4)c(=O)n31)c1ccccc1CC2 (stereo not given)	none (no result: SKKanGAS inh, CHOP UPR activ, XBP1 UPR activ, Mdm2 MdmX PPI)
CCOC(=O)c1c(CSc2ccc(C)cc2)oc2ccc(O)cc12	CSC inhib 135
CCCCC(=O)NC(=S)NNC(=O)c1ccc(OC)cc1	SKKanGAS inh 86
Cc1ccc(C(=O)NNC(=S)NC(=O)c2ccco2)cc1	SKKanGAS inh 72.8
CC(NC(=O)COC(=O)c1cc(NS(=O)(=O)c2ccc(Cl)c([N+](=O)[O-])c2)ccc1O)C1CC2CCC1C2 (stereo not given)	CSC inhib 108
Cc1cc(C(=O)NNc2ccc(F)cc2F)no1	CSC inhib 75.1
CCN(c1ccccc1)S(=O)(=O)c1ccc(C(=O)Nc2nnc(C3CC3)o2)cc1	SKKanGAS inh 78
O=C1NC[C@@H](Cc2cccc3ccccc23)N(CCCCC2CCCCC2)C1=O	SKKanGAS inh 81.8, CSC inhib 87.6
CCCCOC(=O)c1ccc(NC(=S)N2CCN(c3ncc4c(=O)c(C(=O)O)cn(CC)c4n3)CC2)cc1	SKKanGAS inh 92
O=C(Nc1ccccc1C(=O)O)c1ccc(NC(=O)c2ccc(Br)o2)cc1	none
CCn1cc(C(=O)NCc2ccc3c(c2)OCO3)c(=O)c2cc(F)c(N3CCN(C(=O)c4ccco4)CC3)cc21	SKKanGAS inh 54
Cc1ccc(Cl)c2sc(NC(=O)C3=COCCO3)nc12	none (no result: Beta cell apopt)
COc1ccc(NC(=O)CSc2nc(C3CC3)nc3ccccc23)c(OC)c1	none
COCc1c(C(=O)NC2CCCCC2)sc2cccc(F)c12	none (no result: SKKanGAS inh, CSC inhib)
COc1ccc(C(=O)NNC(=S)NC(=O)c2cccnc2)cc1	none
CN(/N=C/c1ccc(Cl)cc1Cl)c1ncc(Cl)cc1C(F)(F)F	SKKanGAS inh 76.5
CC(C)(C)NC(=O)Cn1c(-c2nonc2N)nc2ccccc21	none
COc1cc(/C=N/NC(N)=S)ccc1OCc1ccc(C)cc1	CSC inhib 76
COc1ccc(-c2nc(-c3ccccn3)ncc2S(C)(=O)=O)cc1	none
COc1cc(C(=O)NC(=S)NNC(=O)c2ccc3c(c2)OCO3)cc(OC)c1OC	SKKanGAS inh 69.7
CNC(=O)c1sc(N2N=C3/C(=C/c4ccccc4)CCCC3C2c2ccccc2)nc1C (stereo not given)	Beta cell apopt 98
Cc1ccc(S(=O)(=O)N2CCN(C(=O)[C@H](Cc3ccccc3)NC(=O)c3ccco3)CC2)cc1C	none (no result: SKKanGAS inh)
CCN1CCN(C2=C(NS(=O)(=O)c3ccccc3)C(=O)c3ccccc3C2=O)CC1	Beta cell apopt 82
CSc1nnnn1-c1ccc(Cl)cc1	none
O=C(/C=C/c1ccccc1Cl)Nc1ccccc1	none
N#CCCN(C(=O)COC(=O)CCNS(=O)(=O)c1ccccc1)c1ccccc1	none (no result: SKKanGAS inh, CSC inhib)
CCNc1ccc(C(=O)OCC)cc1NC(=O)c1cccc(S(=O)(=O)N(C)c2ccccc2)c1	none
CN(C)C(CNS(=O)(=O)c1ccc2ccccc2c1)c1ccccc1 (stereo not given)	CSC inhib 81.6
CC(=O)Nc1ccccc1OCC(=O)c1cc(C)n(Cc2cccs2)c1C	Beta cell apopt 111
COc1ccc(C(=O)Nc2c3c(nn2-c2ccc([N+](=O)[O-])cc2)CS(=O)(=O)C3)cc1	SKKanGAS inh 52 (no result: Beta cell apopt)
CCc1ccc(/C(C)=N/NC(=O)c2ccccn2)cc1	none
Cc1ccc(S(=O)(=O)Nc2c(Cl)c(Cl)c(O)c3ccccc23)cc1	none
Cc1ccc(C)c(N(C)C(=O)c2cc3c(=O)[nH]c4ccc(C)cc4c3s2)c1	none
CCC(=O)c1cn(/C(=C\C(=O)OC(C)(C)C)CCC(OC)OC)cc1CC	none
COc1ccc(-c2nc(C(=O)NCC3CCCO3)cc3c2[nH]c2ccccc23)cc1 (stereo not given)	none (no result: Beta cell apopt)
Oc1ccc(N=Nc2c(O)ccc3ccccc23)cc1	CSC inhib 78
COc1ccc(C(=O)Nc2cccnc2)cc1OC	none
CC(CCc1ccccc1)NS(=O)(=O)c1ccccc1Cl (stereo not given)	none
O=C(COC(=O)CSc1ccc(F)cc1)NNC(=O)c1ccc([N+](=O)[O-])cc1	none
C/C(=N\Nc1nc(C)cc(-c2ccccc2)n1)c1ccccc1	Beta cell apopt 82
O=C(COc1ccc(Cl)cc1)NCCS(=O)(=O)N1CCN(c2ccccc2F)CC1	none
O=C(Nc1nc2ccc(SC(F)F)cc2s1)c1ccc(NS(=O)(=O)c2ccc(F)c(F)c2)cc1	SKKanGAS inh 114.3, CSC inhib 79.4
CCOc1ccc(OCCC(=O)OCC(=O)Nc2ccc(Cl)cn2)cc1	none
S=c1[nH]nc(C2CCCCC2)n1/N=C/c1cccc(Cl)c1Cl	SKKanGAS inh 58.6
N#Cc1cc2nc(O)c(O)nc2cc1[N+](=O)[O-]	none (no result: SKKanGAS inh)
CCOC(=O)N1CCN(C(=O)c2ccc3c(=O)n(CCC4=CCCCC4)c(=S)[nH]c3c2)CC1	SKKanGAS inh 67
CC(C)(C)Nc1nc(Cl)nc(NC(C)(C)C)n1	none
CC(C)c1ccc(-c2nn(-c3ccccc3)cc2C(=O)NCC2CCCO2)cc1 (stereo not given)	none
CCOC(=O)c1ccc(NC(=S)N2CCSC2c2c(F)cc(F)cc2F)cc1 (stereo not given)	none
